The entries come from a sample that favours hits as a whole.
T cruzi inh: blocks replication of Trypanosoma cruzi | T. cruzi beta-gal in NIH3T3, luminescence, 90 h | inhibition, % (concentration not given with the values) | 300,000 compounds, 1.4% hits | AID 1885;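 active = mean inhibition across valid replicates above about 55%, limit read from the data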;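 also: signal also drops with host cell toxicity which is not excluded here; 0% = plate median of DMSO wells and 100% = zero luminescence signal; higher percent means less beta-gal luminescence so fewer parasites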
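System: NIH/3T3 fibroblasts plus reporter T. cruzi. Medium: DMEM plus 2% FBS. Probe or stimulus: 5000 reporter trypomastigotes per well. Compound: single 50 nL compound addition per well in DMSO. Incubation: co-culture of at least 90 h after 3 h attachment. Detection: GalScreen β-gal luminescence, detergent lysis, 60 min. Evaluation: parasite load inhibition, %.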
CHOP inhibitor: CHOP inhibition in unfolded protein response; CHO-K1 CHOP-promoter luciferase, tunicamycin-induced, 15-18 h; inhibition, % at 10 µM; 220,000 compounds, 3.8% hits;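 active = compounds that reduced the stress-induced luciferase reporter signal by more than about 70% of percent inhibition, limit read from the data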;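 also: 0% = tunicamycin plus vehicle and 100% = wells without tunicamycin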
Dynein cargo inh: blocks dynein driven cargo transport along microtubules. 3617.4 mouse cells, GR-EGFP nuclear translocation imaging; test concentration mostly 20 µM; stimulated with dexamethasone, 1 µM; active compounds read low. z-score, hits read low. 220,000 compounds, 0.47% hits. AID 1381;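 active = plate z-score of nuclear minus cytoplasmic receptor signal below a set negative limit, without overly bright fluorescence or cell loss, cut at about -3.5 in these data, passing the limit was not always enough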;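 also: z-score of nuclear minus cytoplasmic ring GR-EGFP intensity difference per well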
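Buffer or medium – tet-free medium with charcoal-stripped serum · Signal – automated 10x imaging of fixed Hoechst-stained cells · Also added – dexamethasone agonist, 1.0 µM final, for 30 min · Incubation – induction 48 h, compound 1 h, agonist 30 min · Read-out – GR-EGFP nuclear translocation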
XBP1 UPR activ: activators of adaptive arm of unfolded protein response (XBP1); CHO-XBP1 luciferase reporter, IRE1-XBP1 UPR activation, luminescence; percent of tunicamycin response, DMSO as zero; activation, % at 20 µM; 330,000 compounds, 0.33% hits; AID 463104;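 active = versus positive control, 20 µM dose yields 30% or more activation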;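 also: 100% = tunicamycin at 10 µg/mL and 0% = DMSO only wells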
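incubation = overnight seeding at 37 °C, 6 h compound treatment at 37 °C | assay system = CHO-XBP1 cells stably carrying IRE1-XBP1-driven luciferase reporter | input = 1000 cells per well | detection = luciferase luminescence | dosing = single point, 20 µM final compound, 1% DMSO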
CHOP UPR activ: activators of apoptotic arm of unfolded protein response (CHOP); CHO-CHOP luciferase reporter, UPR activation, luminescence; percent of tunicamycin response over DMSO baseline; activation, % at 10 µM; 330,000 compounds, 0.34% hits;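 active = at 10 µM dose, activation of 40% or more, normalized to positive control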;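 also: 100% = tunicamycin at 10 µg/mL and 0% = DMSO alone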
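assay system = CHO CHOP reporter cells | amount = 500 CHO-CHOP cells per well | buffer or medium = F12 with 10% FBS | incubation = 16-18 h cell attachment, then 6 h compound exposure, 37 °C | detection = luminescence read with Steady-Glo | read-out = percent activation relative to tunicamycin control | controls = tunicamycin high control, DMSO low control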
Lmaj promast: Leishmania major promastigote growth inhibition; Leishmania major promastigotes, resazurin fluorescence viability; inhibition, % at 10 µM; 200,000 compounds, 9% hits; AID 1063; in the data active = inhibition above about 50%;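 also: promastigotes grown with compound for 44 hours at 28 °C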
Active calls of the source: *; · = no result shown.

SMILES	T cruzi inh	CHOP inhibitor	Dynein cargo inh	XBP1 UPR activ	CHOP UPR activ	Lmaj promast
O=c1c(CN2CCN(c3ccccn3)CC2)coc2ccccc12	-3	17	-0.15	2	1	63*
Cc1cc([N+](=O)[O-])nn1Cc1ccc(C(=O)N/N=C/c2ccc(O)cc2O)cc1	-7	46	2.6	-2	1	95*
Cc1cc(C)n(C(C)CC(=O)Nc2ccc3c(c2)OCO3)n1 (configuration not stated)	-5	·	·	-1	3	·
CCOc1cc(/C=N/NC(=O)CN2CCOCC2)ccc1OCc1ccccc1	-2	26	-0.076	0	0	6
CC(c1ccccn1)N(C)C(=O)c1ccc2nc(Cc3ccccc3F)oc2c1 (configuration not stated)	-6	·	·	-3	6	·
CCc1nnc(NS(=O)(=O)c2ccc(NC(=O)c3ccccc3)cc2)s1	0	2	-0.12	-3	0	·
COc1ccc(-c2c[n+](CC(=O)N3c4ccccc4Sc4ccccc43)c3n2CCC3)cc1	57*	3	-0.57	-2	-2	·
O=C(c1cc(F)ccc1F)C1CCCN(C(=O)c2ccc3nccnc3c2)C1 (configuration not stated)	-18	·	·	1	1	·
Cc1ccc(CCNC(=O)C2CC(c3cc(C(F)(F)F)cc(C(F)(F)F)c3)=NO2)cc1 (configuration not stated)	-20	76*	-0.36	3	-2	·
CCCCC(=O)NC(c1ccccc1OC)c1ccc2cccnc2c1O (configuration not stated)	57*	72*	-0.14	4	-1	·
CCc1cccc(C)c1NC(=S)N(CCOC)C(C)c1ccco1 (configuration not stated)	-14	21	0.41	-2	0	·
Cc1nn2c(=O)cc(CSCC(=O)Nc3ccccc3Cl)nc2s1	-10	·	·	-4	-1	·
CCOC(=O)C1(Cc2ccccc2)CCCN(CCCn2cccn2)C1 (configuration not stated)	0	6	-1.1	-3	1	91*
CCOc1ccc(S(=O)(=O)NCCN2CCOCC2)c2ccccc12	19	8	-0.72	2	0	96*
CC(C)Cc1nnc(NC(=O)CCC(=O)NCCc2ccc(Cl)cc2)s1	-2	·	·	3	-1	·
O=C(C1=C[C@H](c2csc3ccccc23)C[C@H](OCc2ccc(CO)cc2)O1)N1CCN(Cc2ccc3c(c2)OCO3)CC1	62*	39	-0.85	0	5	66*
Cc1cc(C)c(NC(=S)N(Cc2cccnc2)Cc2ccco2)c(C)c1	51	38	-0.62	-3	-1	88*
Cc1ccc(NC(=S)N(CCN(C)C)Cc2cc3cc(C)cc(C)c3[nH]c2=O)cc1	-14	13	-0.036	3	-1	79*
Nc1nc2ccccc2n1/N=C/c1ccc([N+](=O)[O-])s1	50	67	-1.6	-1	3	100*
COc1ccc(/C=C/C(=O)N(C)c2ccccc2C(=O)O)cc1	-19	-3	0.085	-1	0	6
CCOc1ccc(S(=O)(=O)N(C)CC(=O)NCc2ccccn2)cc1Cl	17	·	·	2	0	·
CCn1nc(C)c(CN2CCCC(CO)(Cc3ccccc3)C2)c1C (configuration not stated)	11	46	0.56	-2	1	61*
O=C(Nc1ccc2c(c1)OCO2)C1CC(=O)N(c2ccc(F)cc2)C1 (configuration not stated)	-2	·	·	1	2	·
CCOC(=O)c1cnc2c(C)cccc2c1NCc1ccco1	32	48	-0.48	1	2	56*
CC(C(=O)Nc1cc([N+](=O)[O-])ccc1Cl)N1CCN(c2ccc(O)cc2)CC1 (configuration not stated)	-7	31	0.14	·	·	12
Nc1ccc(S(=O)(=O)Nc2nc3ccccc3o2)cc1	6	·	·	-3	1	·
COc1ccc(NC(=O)c2cccc(S(=O)(=O)N(C)c3ccccc3)c2)cn1	-4	32	0.68	-1	1	72*
O=C(O)[C@H](Cc1ccccc1)NC(=O)N1CCCCCC1	7	·	·	-3	0	·
